From ChEMBL document CHEMBL1134561, “6-Substituted-4-(3-bromophenylamino)quinazolines as putative irreversible inhibitors of the epidermal growth factor receptor (EGFR) and human epidermal growth factor receptor (HER-2) tyrosine kinases with enhanced antitumor activity” (J Med Chem, 2001)
pIC50: −log10 of the molar value.

What was measured:
A-431 [1] = assay: Inhibition of cell growth of human epidermoid carcinoma xenograft (A431) model using cell based assay; assay type: functional
[2] = molecular target: Receptor tyrosine-protein kinase erbB-2 (Homo sapiens, UniProt P04626); assay: Inhibition of human epidermal growth factor receptor (HER-2) using enzyme assay
Receptor tyrosine-protein kinase erbB-2, sequence (P04626 whole entry, the tested form may be a part): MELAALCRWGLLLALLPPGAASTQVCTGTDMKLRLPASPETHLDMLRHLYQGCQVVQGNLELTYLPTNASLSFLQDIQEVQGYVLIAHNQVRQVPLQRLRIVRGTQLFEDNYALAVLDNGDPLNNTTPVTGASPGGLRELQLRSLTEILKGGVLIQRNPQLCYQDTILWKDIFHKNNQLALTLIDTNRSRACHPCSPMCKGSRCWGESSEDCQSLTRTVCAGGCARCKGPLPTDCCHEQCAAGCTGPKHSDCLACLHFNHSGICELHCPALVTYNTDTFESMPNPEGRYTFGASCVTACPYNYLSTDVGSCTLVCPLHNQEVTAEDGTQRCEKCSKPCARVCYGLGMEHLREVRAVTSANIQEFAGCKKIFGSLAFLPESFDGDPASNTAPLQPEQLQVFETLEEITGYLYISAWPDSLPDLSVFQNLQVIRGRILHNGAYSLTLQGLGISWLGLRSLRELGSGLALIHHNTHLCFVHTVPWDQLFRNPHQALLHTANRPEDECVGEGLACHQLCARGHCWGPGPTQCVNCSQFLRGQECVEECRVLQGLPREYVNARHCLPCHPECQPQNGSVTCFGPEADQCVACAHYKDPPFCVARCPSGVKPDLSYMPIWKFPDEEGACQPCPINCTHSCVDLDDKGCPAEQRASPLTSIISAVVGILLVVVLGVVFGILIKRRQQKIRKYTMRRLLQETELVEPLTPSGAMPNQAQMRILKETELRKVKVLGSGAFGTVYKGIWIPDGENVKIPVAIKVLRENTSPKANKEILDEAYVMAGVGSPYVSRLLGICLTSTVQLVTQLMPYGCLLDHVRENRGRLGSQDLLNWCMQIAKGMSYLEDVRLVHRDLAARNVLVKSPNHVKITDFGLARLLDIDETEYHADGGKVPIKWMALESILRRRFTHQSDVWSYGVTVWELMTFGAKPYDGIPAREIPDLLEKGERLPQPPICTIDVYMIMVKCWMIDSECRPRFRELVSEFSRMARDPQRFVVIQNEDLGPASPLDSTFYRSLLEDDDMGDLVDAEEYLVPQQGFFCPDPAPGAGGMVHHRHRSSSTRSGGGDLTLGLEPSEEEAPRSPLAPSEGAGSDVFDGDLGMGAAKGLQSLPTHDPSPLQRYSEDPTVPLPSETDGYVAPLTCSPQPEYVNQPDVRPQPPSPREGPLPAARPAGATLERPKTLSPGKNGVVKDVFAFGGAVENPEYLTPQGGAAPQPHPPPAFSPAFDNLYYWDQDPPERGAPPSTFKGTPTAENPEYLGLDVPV
Procedure, shortened: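 His6-tagged HER-2 cytoplasmic domain was expressed in Sf-9 cells and purified on Ni-NTA (about 80% pure). Enzyme (12.5 ng/well) was preincubated with compound 10 min at room temperature in HEPES pH 7.4. Autophosphorylation ran 1 h with MnCl2/Na3VO4/DTT buffer plus 0.1 mM ATP–50 mM MgCl2 (as added). Europium anti-phosphotyrosine time-resolved fluorescence was read at 340/615 nm. IC50 came from eight concentrations, mean of duplicates.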

[3] = molecular target: Epidermal growth factor receptor (Homo sapiens, UniProt P00533); assay: Inhibition of epidermal growth factor receptor using enzyme assay
Epidermal growth factor receptor, sequence (P00533 whole entry): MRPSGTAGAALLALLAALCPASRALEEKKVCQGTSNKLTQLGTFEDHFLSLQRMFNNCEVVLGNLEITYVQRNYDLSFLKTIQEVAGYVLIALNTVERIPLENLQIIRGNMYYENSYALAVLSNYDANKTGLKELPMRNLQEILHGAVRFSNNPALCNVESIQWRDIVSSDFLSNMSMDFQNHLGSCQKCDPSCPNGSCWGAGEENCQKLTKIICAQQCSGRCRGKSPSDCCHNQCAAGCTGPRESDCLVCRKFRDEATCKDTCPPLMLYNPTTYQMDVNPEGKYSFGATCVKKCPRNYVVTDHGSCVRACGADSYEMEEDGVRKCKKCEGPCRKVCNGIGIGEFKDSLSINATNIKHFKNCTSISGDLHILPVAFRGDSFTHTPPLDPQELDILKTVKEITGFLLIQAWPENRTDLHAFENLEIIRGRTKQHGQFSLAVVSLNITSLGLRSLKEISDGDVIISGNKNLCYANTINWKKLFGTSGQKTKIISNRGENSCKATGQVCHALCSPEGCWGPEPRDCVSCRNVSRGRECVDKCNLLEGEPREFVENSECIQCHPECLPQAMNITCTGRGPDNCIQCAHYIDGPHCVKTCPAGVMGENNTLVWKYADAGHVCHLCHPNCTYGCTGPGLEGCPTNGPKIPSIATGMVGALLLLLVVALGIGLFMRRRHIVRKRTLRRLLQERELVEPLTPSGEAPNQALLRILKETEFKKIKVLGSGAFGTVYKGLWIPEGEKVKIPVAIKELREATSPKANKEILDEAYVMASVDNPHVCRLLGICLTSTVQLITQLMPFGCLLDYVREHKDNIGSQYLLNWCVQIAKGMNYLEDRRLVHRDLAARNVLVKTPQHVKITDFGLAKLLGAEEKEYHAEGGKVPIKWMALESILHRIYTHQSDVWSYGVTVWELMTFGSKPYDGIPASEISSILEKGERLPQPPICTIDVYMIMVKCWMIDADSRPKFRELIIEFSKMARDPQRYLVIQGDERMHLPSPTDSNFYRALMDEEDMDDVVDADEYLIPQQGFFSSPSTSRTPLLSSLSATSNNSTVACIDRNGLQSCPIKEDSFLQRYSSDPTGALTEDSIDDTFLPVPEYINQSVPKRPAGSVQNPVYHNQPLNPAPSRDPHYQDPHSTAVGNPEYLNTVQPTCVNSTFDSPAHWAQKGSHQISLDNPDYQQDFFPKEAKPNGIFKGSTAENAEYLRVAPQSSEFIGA

SK-BR-3 = assay: Inhibition of cell growth of SKBr3 cell lines using cell-based assay; assay type: functional; details: Homo sapiens
Procedure, shortened: (§1)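 Cells kept in RPMI-1640 with 5% fetal bovine serum and plated at 5.0 × 10^4/mL. Next day they were dosed at 0.5, 5, 50, 500 and 5000 ng/mL and cultured 2 days. Survival was read by sulforhodamine B. IC50 is the concentration inhibiting growth by 50%, taken from the five-point dose-response curve.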

SW-620 = assay: Inhibition of cell growth of SW620 cell lines using cell-based assay; assay type: functional; details: Homo sapiens; procedure, shortened: as §1
A-431 [4] = assay: Inhibition of human epidermoid carcinoma xenograft (A431) tumor growth; assay type: functional, cell-based
Procedure, shortened: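 Female athymic nu/nu mice received 5 × 10^6 A431 cells sc in the flank. At 80–120 mg tumor mass they were randomized, 10 per group. Dosing was oral, once daily on days 1–10, 40 mg/kg in 0.2% Klucel, with a vehicle control. Tumor mass [(length × width²)/2] was measured every 7 days from day 8 to 29. Relative growth is versus day 0, compared by Student t-test of log values.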

SMILES | pIC50 (A-431 [1]) | pIC50 [2] | pIC50 [3] | pIC50 (SK-BR-3) | pIC50 (SW-620) | pIC50 (A-431 [4])
COC[C@@H]1CCCN1C/C=C\C(=O)Nc1ccc2ncnc(Nc3cccc(Br)c3)c2c1 | 6.45 | 5.53 | 6.71 | 7.89 | 5.54 | –
COC[C@@H]1CCCN1C/C=C/C(=O)Nc1ccc2ncnc(Nc3cccc(Br)c3)c2c1 | 6.65 | 5.72 | 6.88 | 8.70 | 5.58 | –
C=CC(=O)Nc1ccc2ncnc(Nc3cccc(Br)c3)c2c1 | – | 6.94 | – | 7.82 | 5.38 | 7.02
O=C(/C=C/CN1CCOCC1)Nc1ccc2ncnc(Nc3cccc(Br)c3)c2c1 | 5.72 | 5.56 | 7.13 | 7.89 | 4.97 | –
COCCOCC#CC(=O)Nc1ccc2ncnc(Nc3cccc(Br)c3)c2c1 | 7.11 | 6.94 | 7.19 | 8.05 | 6.02 | –
CCCN(CC#CC(=O)Nc1ccc2ncnc(Nc3cccc(Br)c3)c2c1)CCC | 7.38 | 6.75 | 7.21 | 8.70 | 6.70 | –
CCN(CC)CC#CC(=O)Nc1ccc2ncnc(Nc3cccc(Br)c3)c2c1 | 6.95 | 7.42 | 7.92 | 8.22 | 6.21 | –
O=C(C#CCN1CCSCC1)Nc1ccc2ncnc(Nc3cccc(Br)c3)c2c1 | 7.08 | 6.91 | 7.02 | 8.70 | 6.24 | –
C/C=C\C(=O)Nc1ccc2ncnc(Nc3cccc(Br)c3)c2c1 | – | 4.66 | – | 6.13 | 4.90 | –
CN(C)CC#CC(=O)Nc1ccc2ncnc(Nc3cccc(Br)c3)c2c1 | – | 7.85 | – | 7.96 | 6.28 | –
C=CCN(C)CC#CC(=O)Nc1ccc2ncnc(Nc3cccc(Br)c3)c2c1 | – | 7.07 | 7.15 | 9.00 | 6.54 | 7.48
COC[C@H]1CCCN1C/C=C/C(=O)Nc1ccc2ncnc(Nc3cccc(Br)c3)c2c1 | 6.21 | 6.13 | 7.07 | 9.00 | 5.00 | –
COCCN(C)C/C=C/C(=O)Nc1ccc2ncnc(Nc3cccc(Br)c3)c2c1 | 6.25 | 6.20 | 7.21 | 8.52 | 5.23 | –
O=C(C#CCN1CCCCC1)Nc1ccc2ncnc(Nc3cccc(Br)c3)c2c1 | 7.49 | 7.14 | 7.24 | 8.70 | 6.52 | –
COCC#CC(=O)Nc1ccc2ncnc(Nc3cccc(Br)c3)c2c1 | 6.57 | 7.48 | 8.05 | 7.34 | 5.76 | –
CN(C)/C=C/C(=O)Nc1ccc2ncnc(Nc3cccc(Br)c3)c2c1 | – | 4.59 | 6.60 | 5.76 | 4.92 | 5.68
CC(C)N(C)CC#CC(=O)Nc1ccc2ncnc(Nc3cccc(Br)c3)c2c1 | 7.11 | 6.95 | 7.07 | 8.40 | 6.63 | –
CC#CC(=O)Nc1ccc2ncnc(Nc3cccc(Br)c3)c2c1 | – | 6.42 | – | 7.77 | 5.82 | –
CCN(CC)C/C=C/C(=O)Nc1ccc2ncnc(Nc3cccc(Br)c3)c2c1 | 6.71 | 5.93 | 7.14 | 8.70 | 5.62 | –

SMILES | pIC50 (A-431 [1]) | pIC50 [2] | pIC50 [3] | pIC50 (SK-BR-3) | pIC50 (SW-620) | pIC50 (A-431 [4])
C=C(C)C(=O)Nc1ccc2ncnc(Nc3cccc(Br)c3)c2c1 | – | 4.82 | – | 5.65 | 4.68 | –
CCN1CCN(CC#CC(=O)Nc2ccc3ncnc(Nc4cccc(Br)c4)c3c2)CC1 | 6.22 | 6.74 | 7.19 | 7.21 | 5.34 | –
CCCN(C/C=C/C(=O)Nc1ccc2ncnc(Nc3cccc(Br)c3)c2c1)CCC | 6.84 | 5.85 | 7.05 | 8.70 | 5.64 | –
COC/C=C/C(=O)Nc1ccc2ncnc(Nc3cccc(Br)c3)c2c1 | 5.07 | 5.05 | 5.95 | 6.43 | 4.92 | –
CN1CCC=C(C(=O)Nc2ccc3ncnc(Nc4cccc(Br)c4)c3c2)C1 | 5.63 | 5.30 | 6.94 | 6.32 | 4.98 | –
CC(C)N(CC#CC(=O)Nc1ccc2ncnc(Nc3cccc(Br)c3)c2c1)C(C)C | 7.03 | 6.79 | 7.01 | 8.40 | 6.52 | –
COCOCC#CC(=O)Nc1ccc2ncnc(Nc3cccc(Br)c3)c2c1 | – | 6.91 | 7.23 | 7.04 | 5.68 | 6.51
O=C(C#CCN1CCOCC1)Nc1ccc2ncnc(Nc3cccc(Br)c3)c2c1 | 6.82 | 7.28 | 7.70 | 8.70 | 5.78 | –
C/C=C/C(=O)Nc1ccc2ncnc(Nc3cccc(Br)c3)c2c1 | – | 4.04 | – | 5.96 | 4.88 | –
O=C(/C=C/CN1CCSCC1)Nc1ccc2ncnc(Nc3cccc(Br)c3)c2c1 | 6.23 | 5.55 | 6.69 | 7.92 | 5.07 | –
O=C(/C=C/Cn1cccn1)Nc1ccc2ncnc(Nc3cccc(Br)c3)c2c1 | 5.86 | 4.81 | 5.95 | 6.25 | 4.95 | –
CN(C/C=C/C(=O)Nc1ccc2ncnc(Nc3cccc(Br)c3)c2c1)CCO | 6.48 | 6.38 | 7.85 | 8.52 | 5.12 | –
COCC1CCCN1CC#CC(=O)Nc1ccc2ncnc(Nc3cccc(Br)c3)c2c1 (centres undefined) | 7.09 | 6.93 | 7.19 | 8.70 | 6.49 | –
CN(C)C/C=C/C(=O)Nc1ccc2ncnc(Nc3cccc(Br)c3)c2c1 | – | 6.52 | – | 8.70 | 5.63 | –
O=C(C#CCO)Nc1ccc2ncnc(Nc3cccc(Br)c3)c2c1 | – | 7.80 | – | 7.37 | – | –
C=C(CN1CCOCC1)C(=O)Nc1ccc2ncnc(Nc3cccc(Br)c3)c2c1 | – | 6.34 | 6.97 | 8.52 | 6.33 | 6.89
O=C(/C=C/CN1CCCCC1)Nc1ccc2ncnc(Nc3cccc(Br)c3)c2c1 | 6.74 | 5.81 | 6.97 | 8.40 | 5.57 | –
O=C(/C=C/CN1CCC(N2CCCCC2)CC1)Nc1ccc2ncnc(Nc3cccc(Br)c3)c2c1 | 6.12 | 5.80 | 7.17 | 8.00 | 5.38 | –
O=C(/C=C/N1CCOCC1)Nc1ccc2ncnc(Nc3cccc(Br)c3)c2c1 | – | 5.38 | 6.67 | 5.99 | 5.70 | 5.97
